Converted amounts (≈) assume the structure as drawn.
Key:
Format in all cases: functional
Botrytis cinerea [1] = assay: Antifungal activity against Botryotinia fuckeliana infected in compound pre-treated tomato plant seedlings assessed as tomato gray mold disease control efficacy at 50 ug/mL measured 3 days post fungus inoculation under greenhouse conditions
Botrytis cinerea [2] = assay: Antifungal activity against Botryotinia fuckeliana infected in compound pre-treated tomato plant seedlings assessed as tomato gray mold disease control efficacy at 5 ug/mL measured 3 days post fungus inoculation under greenhouse conditions
Phytophthora infestans [3] = assay: Antifungal activity against Phytophthora infestans infected compound pre-treated tomato plant seedlings assessed as tomato late blight disease control efficacy at 10 ug/mL measured after 2 days under greenhouse conditions
Outline: (§1)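 Tomato seedlings at second-leaf stage sprayed to runoff with compound in 1% Tween 20 (water/DMSO 99:1), left 24 h, then sprayed with P. infestans zoospore suspension (5 × 10^4 sporangia/mL). Held 1 day at 20 C, 100% RH, then 2 days in growth chamber. Three replicates, randomized blocks; % control from infected area versus Tween 20/1% DMSO controls.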

Phytophthora infestans [4] = assay: Antifungal activity against Phytophthora infestans infected compound pre-treated tomato plant seedlings assessed as tomato late blight disease control efficacy at 2 ug/mL measured after 2 days under greenhouse conditions; outline: as §1
Phytophthora infestans [5] = assay: Antifungal activity against Phytophthora infestans infected compound pre-treated tomato plant seedlings assessed as tomato late blight disease control efficacy at 100 ug/mL measured after 2 days under greenhouse conditions; outline: as §1
Phytophthora infestans [6] = assay: Antifungal activity against Phytophthora infestans infected compound pre-treated tomato plant seedlings assessed as tomato late blight disease control efficacy at 50 ug/mL measured after 2 days under greenhouse conditions; outline: as §1
Corticium [7] = assay: Antifungal activity against Corticium sasaki infected compound pre-treated rice plant seedlings through soil application of fungus assessed as rice sheath blight disease control efficacy at 5 ug/mL under greenhouse conditions
Outline: (§2)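 Rice seedlings at fourth-leaf stage sprayed to runoff with compound in 1% Tween 20 (water/DMSO 99:1), left 24 h, then inoculated by adding 7-day-old C. sasaki cultures to soil. Greenhouse; three replicates, randomized complete block; % control = 100×[(A−B)/A] from infected sheath area relative to Tween 20/1% DMSO-treated plants.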

Corticium [8] = assay: Antifungal activity against Corticium sasaki infected compound pre-treated rice plant seedlings through soil application of fungus assessed as rice sheath blight disease control efficacy at 50 ug/mL under greenhouse conditions; outline: as §2
Puccinia recondita [9] = assay: Antifungal activity against Puccinia recondita infected compound pre-treated wheat plant seedlings assessed as wheat leaf rust disease control efficacy at 50 ug/mL under greenhouse conditions
Outline: (§3)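 Barley or wheat seedlings sprayed to runoff with compound in 1% Tween 20 containing water/DMSO (99:1); controls got Tween 20 with 1% DMSO; left 24 h before inoculation; greenhouse. Pots in randomized complete block, three replicates; infected leaf area averaged and converted to % control = 100×[(A−B)/A] versus Tween-only plants.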

Puccinia recondita [10] = assay: Antifungal activity against Puccinia recondita infected compound pre-treated wheat plant seedlings assessed as wheat leaf rust disease control efficacy at 20 ug/mL under greenhouse conditions; outline: as §3
Blumeria hordei [11] = assay: Antifungal activity against Blumeria graminis f. sp. hordei infected compound pre-treated barley plant seedlings assessed as barley powdery mildew disease control efficacy at 1 ug/mL under greenhouse conditions; outline: as §3
Blumeria hordei [12] = assay: Antifungal activity against Blumeria graminis f. sp. hordei infected compound pre-treated barley plant seedlings assessed as barley powdery mildew disease control efficacy at 100 ug/mL under greenhouse conditions; outline: as §3
Phytophthora infestans [13] = assay: Antifungal activity against Phytophthora infestans after 48 to 72 hr by agar dilution method
Outline: (§4)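 Agar dilution: DMSO stock added to molten medium (potato dextrose agar, or V-8 juice agar) at 0.25–128 μg/mL, 2-fold series. Inoculum was 5 mm mycelial disks from actively growing colony margins pre-grown 3–7 days at 20–25 C. Plates incubated 20–25 C for 24–72 h. MIC = lowest concentration giving complete growth inhibition versus compound-free plate; three repeats.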

Corticium [14] = assay: Antifungal activity against Corticium sasaki infected compound pre-treated rice plant seedlings through soil application of fungus assessed as rice sheath blight disease control efficacy at 100 ug/mL under greenhouse conditions
Outline: (§5)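 Rice seedlings were sprayed to runoff with compound in 1% Tween 20 containing 1% DMSO; controls got Tween 20 with 1% DMSO. After 24 h, fourth-leaf-stage plants were inoculated by adding 7-day-old C. sasaki cultures to the soil. Infected sheath area was scored. Three replicates in randomized complete blocks; % control = 100 × (A−B)/A against the Tween-only control.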

Globisporangium ultimum = assay: Antifungal activity against Pythium ultimum after 48 to 72 hr by agar dilution method
Outline: (§6)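 Agar dilution MIC on field-isolate phytopathogens. Compound in DMSO added to molten potato dextrose agar at 0.25-128 μg/mL (2-fold serial dilution). Inocula were 5 mm mycelial disks cut from actively growing colony margins after 3-7 days at 20-25 C. Plates were incubated at 20-25 C for 24-72 h. MIC is the lowest concentration giving complete growth inhibition versus a no-compound control. Run three times.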

Corticium [15] = assay: Antifungal activity against Corticium sasaki infected compound pre-treated rice plant seedlings through soil application of fungus assessed as rice sheath blight disease control efficacy at 33 ug/mL under greenhouse conditions; outline: as §5
Colletotrichum lagenaria = assay: Antifungal activity against Colletotrichum lagenaria after 48 to 72 hr by agar dilution method; outline: as §6
Clavispora lusitaniae = assay: Antifungal activity against Clavispora lusitaniae ATCC 6258 after 48 to 72 hr by agar dilution method
Blumeria hordei [16] = assay: Antifungal activity against Blumeria graminis f. sp. hordei infected compound pre-treated barley plant seedlings assessed as barley powdery mildew disease control efficacy at 11 ug/mL under greenhouse conditions
Outline: (§7)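 Greenhouse protective assay. Seedlings were sprayed to runoff with compound in 1% Tween 20 containing 1% DMSO; controls got Tween 20 with 1% DMSO. Plants stood 24 h before pathogen inoculation. Infected leaf area was scored. Three replicates in randomized complete blocks; % control = 100 × (A−B)/A against the Tween-only control; means compared by LSD at P = 0.05.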

Rhizoctonia solani = assay: Antifungal activity against Rhizoctonia solani after 48 to 72 hr by agar dilution method; outline: as §6
Pyricularia grisea [17] = assay: Antifungal activity against Magnaporthe grisea infected compound pre-treated rice plant seedlings assessed as rice blast disease control efficacy at 100 ug/mL under greenhouse conditions
Outline: (§8)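 Rice seedlings at third-leaf stage sprayed to runoff with compound in 1% Tween 20 (water/DMSO 99:1), left 24 h, then sprayed with M. grisea spores (5 × 10^5 spores/mL). Greenhouse; randomized complete block, three replicates; % control = 100×[(A−B)/A] from infected leaf area versus Tween 20/1% DMSO controls.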

Puccinia recondita [18] = assay: Antifungal activity against Puccinia recondita infected compound pre-treated wheat plant seedlings assessed as wheat leaf rust disease control efficacy at 100 ug/mL under greenhouse conditions; outline: as §7
Candida albicans [19] = assay: Antifungal activity against Candida albicans ATCC 10231 after 48 to 72 hr by agar dilution method
Pichia kudriavzevii = assay: Antifungal activity against Pichia kudriavzevii ATCC 42720 after 48 to 72 hr by agar dilution method
Phytophthora infestans [20] = assay: Antifungal activity against Phytophthora infestans infected compound pre-treated tomato plant seedlings assessed as tomato late blight disease control efficacy at 11 ug/mL measured after 2 days under greenhouse conditions; outline: as §1
Corticium [21] = assay: Antifungal activity against Corticium sasaki infected compound pre-treated rice plant seedlings through soil application of fungus assessed as rice sheath blight disease control efficacy at 11 ug/mL under greenhouse conditions; outline: as §5
Botrytis cinerea [22] = assay: Antifungal activity against Botryotinia fuckeliana after 48 to 72 hr by agar dilution method; outline: as §6
Botrytis cinerea [23] = assay: Antifungal activity against Botryotinia fuckeliana infected in compound pre-treated tomato plant seedlings assessed as tomato gray mold disease control efficacy at 100 ug/mL measured 3 days post fungus inoculation under greenhouse conditions
Outline: (§9)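 Tomato seedlings were sprayed to runoff with compound in 1% Tween 20 containing 1% DMSO; controls got Tween 20 with 1% DMSO. After 24 h, second-leaf-stage plants were sprayed with B. cinerea spores (10^6/mL) and kept dark at 20 C, 100% RH. Infected leaf area was scored 3 days post-inoculation. Three replicates in randomized complete blocks; % control = 100 × (A−B)/A against the Tween-only control.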

Phytophthora infestans [24] = assay: Antifungal activity against Phytophthora infestans infected compound pre-treated tomato plant seedlings assessed as tomato late blight disease control efficacy at 33 ug/mL measured after 2 days under greenhouse conditions; outline: as §1
Candida albicans [25] = assay: Antifungal activity against Candida albicans isolate A207 after 48 to 72 hr by agar dilution method
Blumeria hordei [26] = assay: Antifungal activity against Blumeria graminis f. sp. hordei infected compound pre-treated barley plant seedlings assessed as barley powdery mildew disease control efficacy at 33 ug/mL under greenhouse conditions; outline: as §7
Botrytis cinerea [27] = assay: Antifungal activity against Botryotinia fuckeliana infected in compound pre-treated tomato plant seedlings assessed as tomato gray mold disease control efficacy at 33 ug/mL measured 3 days post fungus inoculation under greenhouse conditions; outline: as §9
Candida tropicalis = assay: Antifungal activity against Candida tropicalis ATCC 13803 after 48 to 72 hr by agar dilution method
Fusarium oxysporum = assay: Antifungal activity against Fusarium oxysporum after 48 to 72 hr by agar dilution method; outline: as §6
Pyricularia grisea [28] = assay: Antifungal activity against Magnaporthe grisea after 48 to 72 hr by agar dilution method; outline: as §4
Pyricularia grisea [29] = assay: Antifungal activity against Magnaporthe grisea infected compound pre-treated rice plant seedlings assessed as rice blast disease control efficacy at 11 ug/mL under greenhouse conditions; outline: as §8
Pyricularia grisea [30] = assay: Antifungal activity against Magnaporthe grisea infected compound pre-treated rice plant seedlings assessed as rice blast disease control efficacy at 33 ug/mL under greenhouse conditions; outline: as §8
Botrytis cinerea [31] = assay: Antifungal activity against Botryotinia fuckeliana infected in compound pre-treated tomato plant seedlings assessed as tomato gray mold disease control efficacy at 11 ug/mL measured 3 days post fungus inoculation under greenhouse conditions; outline: as §9
Alternaria kikuchiana = assay: Antifungal activity against Alternaria kikuchiana after 48 to 72 hr by agar dilution method; outline: as §6
Cryptococcus neoformans = assay: Antifungal activity against Cryptococcus neoformans ATCC 36556 after 48 to 72 hr […]
Puccinia recondita [32] = assay: Antifungal activity against Puccinia recondita infected compound pre-treated wheat plant seedlings assessed as wheat leaf rust disease control efficacy at 11 ug/mL under greenhouse conditions; outline: as §7
Puccinia recondita [33] = assay: Antifungal activity against Puccinia recondita infected compound pre-treated wheat plant seedlings assessed as wheat leaf rust disease control efficacy at 33 ug/mL under greenhouse conditions; outline: as §7

## N#Cc1c[nH]cc1-c1cccc2c1OC(F)(F)O2 [FLUDIOXONIL]
Botrytis cinerea [1]
  Efficacy: 100%
Botrytis cinerea [2]
  Efficacy: 82%

## COc1ccc(C(=CC(=O)N2CCOCC2)c2ccc(Cl)cc2)cc1OC [DIMETHOMORPH]
Phytophthora infestans [3]
  Efficacy: 100%
Phytophthora infestans [4]
  Efficacy: 64%

## N#Cc1c(Cl)c(Cl)c(Cl)c(C#N)c1Cl [CHLOROTHALONIL]
Phytophthora infestans [5]
  Efficacy: 100%
Phytophthora infestans [6]
  Efficacy: 94%

## OCC1=C[C@H](N[C@H]2C[C@H](CO)[C@@H](O[C@@H]3O[C@H](CO)[C@@H](O)[C@H](O)[C@H]3O)[C@H](O)[C@H]2O)[C@H](O)[C@@H](O)[C@@H]1O [VALIDAMYCIN]
Corticium [7]
  Efficacy: 75%
Corticium [8]
  Efficacy: 100%

## CC1=C(C(=O)Nc2ccccc2)SCCO1 [CARBOXIN]
Puccinia recondita [9]
  Efficacy: 100%
Puccinia recondita [10]
  Efficacy: 43%

## CCCCNC(=O)n1c(NC(=O)OC)nc2ccccc21 [BENOMYL]
Blumeria hordei [11]
  Efficacy: 90%
Blumeria hordei [12]
  Efficacy: 100%

## C/C=C(\C)C(=O)OC[C@]1(O)[C@H]2C[C@H]2[C@]2(C)[C@@H]3CC4=C5[C@H](/C(=C(/C)C(=O)OC)C(=O)[C@H](O)[C@@]5(C)[C@@H]5C[C@H]45)[C@@]34OC(=O)C(COC(C)=O)=C4C[C@@H]12
Phytophthora infestans [13]
  MIC: 32 µg/mL (≈ 47.3 µM)
Corticium [14]
  Efficacy: 69%
Globisporangium ultimum
  MIC: 1 µg/mL (≈ 1.48 µM)
Corticium [15]
  Efficacy: 50%
Colletotrichum lagenaria
  MIC: 8 µg/mL (≈ 11.8 µM)
Clavispora lusitaniae
  MIC: 128 µg/mL (≈ 189 µM)
Blumeria hordei [16]
  Efficacy: 0%
Rhizoctonia solani
  MIC: 16 µg/mL (≈ 23.6 µM)
Pyricularia grisea [17]
  Efficacy: 72%
Phytophthora infestans [5]
  Efficacy: 93%
Puccinia recondita [18]
  Efficacy: 100%
Candida albicans [19]
  MIC: 64 µg/mL (≈ 94.6 µM)
Pichia kudriavzevii
  MIC: 128 µg/mL (≈ 189 µM)
Phytophthora infestans [20]
  Efficacy: 29%
Corticium [21]
  Efficacy: 50%
Botrytis cinerea [22]
  MIC: 8 µg/mL (≈ 11.8 µM)
Botrytis cinerea [23]
  Efficacy: 36%
Phytophthora infestans [24]
  Efficacy: 91%
Candida albicans [25]
  MIC: 8 µg/mL (≈ 11.8 µM)
Blumeria hordei [26]
  Efficacy: 0%
Botrytis cinerea [27]
  Efficacy: 14%
Candida tropicalis
  MIC: > 128 µg/mL
Fusarium oxysporum
  MIC: 16 µg/mL (≈ 23.6 µM)
Pyricularia grisea [28]
  MIC: 4 µg/mL (≈ 5.91 µM)
Pyricularia grisea [29]
  Efficacy: 67%
Pyricularia grisea [30]
  Efficacy: 50%
Botrytis cinerea [31]
  Efficacy: 7.2%
Blumeria hordei [12]
  Efficacy: 17%
Alternaria kikuchiana
  MIC: 8 µg/mL (≈ 11.8 µM)
Cryptococcus neoformans
  MIC: 16 µg/mL (≈ 23.6 µM)
Puccinia recondita [32]
  Efficacy: 80%
Puccinia recondita [33]
  Efficacy: 87%

From ChEMBL document CHEMBL3045045, “Antifungal activity of CHE-23C, a dimeric sesquiterpene from Chloranthus henryi” (2009)
